Data on five compounds can be found in ChEMBL document CHEMBL4834479, “Discovery of the first chemical tools to regulate MKK3-mediated MYC activation in cancer” (Bioorg Med Chem, 2021).

Activity calls are given as the source filed them. The rule behind the calls is not given here.

The target in assay [1] is T1, MAP2K3/Myc proto-oncogene protein (Homo sapiens) (UniProt P46734+P01106). The assay is described as follows: Disruption of interaction between human recombinant GST-tagged MKK3/VF-tagged MYC expressed in HEK293T cells up to 100 uM measured after 2 hrs by TR-FRET assay. Type of assay: cell-based. Conditions: dose microM <=100, time 2.0 hrs.
T1 sequence (P01106 whole entry, looked up, one chain of several): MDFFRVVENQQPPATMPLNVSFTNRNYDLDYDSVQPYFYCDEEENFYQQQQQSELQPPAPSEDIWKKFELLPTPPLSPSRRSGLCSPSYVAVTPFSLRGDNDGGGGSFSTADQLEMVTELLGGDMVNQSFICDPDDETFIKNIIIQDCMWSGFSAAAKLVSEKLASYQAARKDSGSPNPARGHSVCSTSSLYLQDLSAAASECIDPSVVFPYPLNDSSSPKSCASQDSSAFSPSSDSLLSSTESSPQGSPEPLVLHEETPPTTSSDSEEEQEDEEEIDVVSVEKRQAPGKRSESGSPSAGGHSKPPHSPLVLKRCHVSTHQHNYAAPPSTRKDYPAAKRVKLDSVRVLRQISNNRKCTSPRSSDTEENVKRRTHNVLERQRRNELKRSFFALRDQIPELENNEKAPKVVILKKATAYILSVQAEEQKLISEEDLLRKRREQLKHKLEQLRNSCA
Assay [2] concerns the target T1, MAP2K3/Myc proto-oncogene protein (Homo sapiens). As to the kind of experiment: Disruption of interaction between human recombinant GST-tagged MKK3/VF-tagged MYC expressed in HEK293T cells at 20 uM measured after 2 hrs by TR-FRET assay. The assay is classed as cell-based.
For assay [3], the target named is T2, MAP2K3/Myc proto-oncogene protein (Homo sapiens, UniProt P01106+P46734). As to the kind of experiment: Disruption of interaction between human recombinant GST-tagged MKK3/VF-tagged MYC expressed in HEK293T cells measured after 2 hrs by TR-FRET assay. The assay is classed as cell-based. On the technique in general: Time-resolved FRET reads energy transfer from a long-lived donor to a nearby acceptor.
T2 sequence (P01106 whole entry, one chain of several): as the sequence (P01106 whole entry, looked up, one chain of several) above

In assay [4] the target is T1, MAP2K3/Myc proto-oncogene protein (Homo sapiens). As to the kind of experiment: Disruption of interaction between human recombinant GST-tagged MKK3 expressed in HEK293T cells/MYC in human HCT116 cells incubated for 30 mins by GST pull-down assay. The assay is classed as cell-based. Conditions: dose 2-5 µM.
Assay [5] has the same target. The assay is described as follows: Disruption of MKK3/MYC protein-protein interaction in human MDA-MB-468 cells transfected with VF-tagged MKK3 assessed as inhibition of MYC transcriptional activity measured after 12 hrs by […] reporter assay. Type of assay: cell-based. Conditions: dose 0.5-5 µM. The method, boiled down:
(§1)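 Cells were transfected with Venus-Flag-MKK3 or Venus-Flag vector plus a firefly luciferase reporter carrying three MYC E-box sites (or a mutant E-box control) and a Renilla normalization vector. Compound in DMSO (0.5–5 µM, 0.1% DMSO final) was added 36 h post-transfection and cells were incubated 12 h more. Dual-luciferase read-out: firefly/Renilla ratio, then wild-type over mutant E-box fold.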
In general terms: Reporter assays use an easily measured gene product as a stand-in for the process of interest.

Assay [6] shares this target. The assay is described as follows: Disruption of MKK3/MYC protein-protein interaction in human MDA-MB-468 cells assessed as decrease in PDL1 level at 1 to 20 uM measured by western blot assay. Type of assay: cell-based. Particulars: dose 1-20 µM. Background: In western blotting, separated proteins are transferred to a membrane and probed.
The target is the same in assay [7]. The assay is described as follows: Disruption of interaction between human recombinant GST-tagged MKK3/VF-tagged MYC expressed in HEK293T cells at 50 uM incubated for 30 mins by GST pull-down assay. The assay is classed as cell-based. The procedure, abridged:
(§2)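 GST- and Venus-Flag-tagged human proteins were co-expressed in HEK293T cells for 48 h and lysed in 1% NP-40 buffer (HEPES pH 7.5) at 4 °C. Cleared lysates were pre-incubated 30 min with 50 µM compound or DMSO, then 75 min with glutathione sepharose. Beads were washed three times, eluted in SDS loading buffer, and analysed by Western blot.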

A further assay has as its system MDA-MB-468. The assay is described as follows: Inhibition of Renilla luciferase activity expressed in human MDA-MB-468 cells assessed as decrease in luminescence at 10 uM measured after 12 hrs by luminescence assay. Type of assay: cell-based. The procedure, abridged:
(§3)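 Renilla luciferase luminescence was compared between cells treated with 10 µM compound and DMSO control, within the dual-luciferase MYC reporter set-up, using a 12 h compound incubation.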

In assay [8] the target is c-Myc/c-Max (Homo sapiens) (UniProt P01106+P61244). As to the kind of experiment: Disruption of interaction between human recombinant GST-tagged MAX/VF-tagged MYC expressed in HEK293T cells at 50 uM incubated for 30 mins by GST pull-down assay. The assay is classed as cell-based. The method, boiled down: as §2
c-Myc/c-Max (Homo sapiens), sequence (P01106 whole entry): as the sequence (P01106 whole entry, looked up, one chain of several) above
c-Myc/c-Max (Homo sapiens), sequence (P61244 2-160 partner limits assumed): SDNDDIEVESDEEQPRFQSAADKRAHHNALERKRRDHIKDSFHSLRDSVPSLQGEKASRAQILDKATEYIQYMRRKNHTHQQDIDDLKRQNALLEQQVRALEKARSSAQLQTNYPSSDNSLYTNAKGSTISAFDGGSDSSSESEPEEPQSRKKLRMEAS
In assay [9] the target is T1, MAP2K3/Myc proto-oncogene protein (Homo sapiens). As to the kind of experiment: Disruption of MKK3/MYC protein-protein interaction in human HCT-116 cells assessed as decrease in CDK4 level at 0.5 to 10 uM measured by western blot assay. Type of assay: cell-based. Conditions: dose 0.5-10 µM.
Assay [10] concerns HCT-116. The assay is described as follows: Inhibition of cell migration in human HCT-116 cells assessed as relative wound density at 3 uM measured after 18 hrs by scratch wound healing assay (reference value: 20%). The assay is classed as functional. More on the design: scale not given: the % may be the effect or the level left. The procedure, abridged:
(§4)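 Confluent HCT116 monolayers were wounded, washed with fresh medium, and given medium with compound at set concentrations or DMSO. Live-cell imaging scanned every 2 h over 18 h, with relative wound density as the read-out. Four replicates were run.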

Assay [11] addresses T1, MAP2K3/Myc proto-oncogene protein (Homo sapiens). As to the kind of experiment: Disruption of MKK3/MYC protein-protein interaction in human HCT-116 cells assessed as decrease in MYC level at 0.5 to 10 uM measured by western blot assay. The assay is classed as cell-based. Particulars: dose 0.5-10 µM.
Assay [12] shares this target. The assay is described as follows: Disruption of MKK3/MYC protein-protein interaction in human HCT-116 cells assessed as decrease in PDL1 level at 0.5 to 10 uM measured by western blot assay. The assay is classed as cell-based. Particulars: dose 0.5-10 µM.
Another assay relates to HEK293T. As to the kind of experiment: Disruption of interaction between human recombinant GST-tagged MKK3/VF-tagged p38 expressed in HEK293T cells at 50 uM incubated for 30 mins by GST pull-down assay. The assay is classed as cell-based. The procedure, abridged:
as §2

The subject of assay [13] is HCT-116. The assay is described as follows: Inhibition of cell migration in human HCT-116 cells at 0.75 to 3 uM by scratch wound healing assay. The assay is classed as functional, cell-based. Particulars: dose 0.75-3 µM, TDE = time-dependent effect.
The target of assay [14] is T1, MAP2K3/Myc proto-oncogene protein (Homo sapiens). As to the kind of experiment: Disruption of MKK3/MYC protein-protein interaction in human MDA-MB-468 cells assessed as decrease in MYC level at 1 to 20 uM measured by western blot assay. Type of assay: cell-based. Particulars: dose 1-20 µM.
Assay [15] deals with T2, MAP2K3/Myc proto-oncogene protein. As to the kind of experiment: Disruption of interaction between human recombinant GST-tagged MKK3/His-tagged MYC HLH LZ domain measured after 2 hrs by TR-FRET assay. Type of assay: protein assay.
For assay [16], the system named is HCT-116. The assay is described as follows: Inhibition of cell migration in human HCT-116 cells measured after 18 hrs by scratch wound healing assay. The assay is classed as functional, cell-based. Particulars: dose 0.75-3 µM. The method, boiled down: as §4
The target of assay [17] is T3, Dual specificity mitogen-activated protein kinase kinase 3 (Homo sapiens) (UniProt P46734).
T3 sequence (whole entry): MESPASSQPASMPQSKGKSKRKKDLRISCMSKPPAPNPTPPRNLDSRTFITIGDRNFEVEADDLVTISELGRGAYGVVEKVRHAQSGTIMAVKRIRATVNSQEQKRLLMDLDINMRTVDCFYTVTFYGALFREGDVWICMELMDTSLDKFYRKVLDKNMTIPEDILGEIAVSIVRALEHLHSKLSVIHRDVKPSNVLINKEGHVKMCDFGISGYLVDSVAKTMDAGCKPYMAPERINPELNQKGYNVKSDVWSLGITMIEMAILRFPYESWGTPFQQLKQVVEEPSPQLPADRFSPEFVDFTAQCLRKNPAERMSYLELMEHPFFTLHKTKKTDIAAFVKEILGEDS
As to the kind of experiment: Inhibition of MKK3 in human HEK293T cells assessed as inhibition of p38 phosphorylation by western blot analysis. Type of assay: cell-based.

For assay [18], the target named is T2, MAP2K3/Myc proto-oncogene protein. The assay is described as follows: Disruption of interaction between human recombinant GST-tagged MKK3 (1 to 210 residues)/VF-tagged MYC expressed in HEK293T cells measured after 2 hrs by TR-FRET assay. Type of assay: cell-based.
In assay [19] the test system is HCT-116. As to the kind of experiment: Cytotoxicity against human HCT-116 cells assessed as reduction in cell viability measured after 72 hrs by Alamar blue assay. Type of assay: functional, cell-based. Particulars: HCT-116, 72 h. The method, boiled down:
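HCT116 cells in DMEM with 10% FBS at 37 °C, 5% CO2, seeded and treated next day with compound or DMSO. After 72 h, CellTiter-Blue reagent was added for 2 h at 37 °C and fluorescence read at 560 ex/590 em. Background came from medium-only wells, and viability was taken relative to DMSO control.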

For assay [20], the target named is T1, MAP2K3/Myc proto-oncogene protein (Homo sapiens). The assay is described as follows: Disruption of MKK3/MYC protein-protein interaction in human MDA-MB-468 cells assessed as decrease in CDK4 level at 1 to 20 uM measured by western blot assay. Particulars: dose 1-20 µM. Type of assay: cell-based.
The target is the same in assay [21]. The assay is described as follows: Disruption of MKK3/MYC protein-protein interaction in human HCT-116 cells transfected with VF-tagged MKK3 assessed as inhibition of MYC transcriptional activity at 0.5 to 2 uM measured after 12 hrs by […] reporter assay. The assay is classed as cell-based. Particulars: dose 0.5-2 µM. The method, boiled down:
as §1

For assay [22], the system named is HCT-116. The assay is described as follows: Inhibition of Renilla luciferase activity expressed in human HCT-116 cells assessed as decrease in luminescence at 10 uM measured after 12 hrs by luminescence assay. The assay is classed as cell-based. The procedure, abridged:
as §3

Assay [23] addresses DNA (cytosine-5)-methyltransferase 1 (Homo sapiens, UniProt P26358). As to the kind of experiment: Inhibition of DNMT (unknown origin) by densitometric analysis.

DNA (cytosine-5)-methyltransferase 1, sequence (P26358 whole entry): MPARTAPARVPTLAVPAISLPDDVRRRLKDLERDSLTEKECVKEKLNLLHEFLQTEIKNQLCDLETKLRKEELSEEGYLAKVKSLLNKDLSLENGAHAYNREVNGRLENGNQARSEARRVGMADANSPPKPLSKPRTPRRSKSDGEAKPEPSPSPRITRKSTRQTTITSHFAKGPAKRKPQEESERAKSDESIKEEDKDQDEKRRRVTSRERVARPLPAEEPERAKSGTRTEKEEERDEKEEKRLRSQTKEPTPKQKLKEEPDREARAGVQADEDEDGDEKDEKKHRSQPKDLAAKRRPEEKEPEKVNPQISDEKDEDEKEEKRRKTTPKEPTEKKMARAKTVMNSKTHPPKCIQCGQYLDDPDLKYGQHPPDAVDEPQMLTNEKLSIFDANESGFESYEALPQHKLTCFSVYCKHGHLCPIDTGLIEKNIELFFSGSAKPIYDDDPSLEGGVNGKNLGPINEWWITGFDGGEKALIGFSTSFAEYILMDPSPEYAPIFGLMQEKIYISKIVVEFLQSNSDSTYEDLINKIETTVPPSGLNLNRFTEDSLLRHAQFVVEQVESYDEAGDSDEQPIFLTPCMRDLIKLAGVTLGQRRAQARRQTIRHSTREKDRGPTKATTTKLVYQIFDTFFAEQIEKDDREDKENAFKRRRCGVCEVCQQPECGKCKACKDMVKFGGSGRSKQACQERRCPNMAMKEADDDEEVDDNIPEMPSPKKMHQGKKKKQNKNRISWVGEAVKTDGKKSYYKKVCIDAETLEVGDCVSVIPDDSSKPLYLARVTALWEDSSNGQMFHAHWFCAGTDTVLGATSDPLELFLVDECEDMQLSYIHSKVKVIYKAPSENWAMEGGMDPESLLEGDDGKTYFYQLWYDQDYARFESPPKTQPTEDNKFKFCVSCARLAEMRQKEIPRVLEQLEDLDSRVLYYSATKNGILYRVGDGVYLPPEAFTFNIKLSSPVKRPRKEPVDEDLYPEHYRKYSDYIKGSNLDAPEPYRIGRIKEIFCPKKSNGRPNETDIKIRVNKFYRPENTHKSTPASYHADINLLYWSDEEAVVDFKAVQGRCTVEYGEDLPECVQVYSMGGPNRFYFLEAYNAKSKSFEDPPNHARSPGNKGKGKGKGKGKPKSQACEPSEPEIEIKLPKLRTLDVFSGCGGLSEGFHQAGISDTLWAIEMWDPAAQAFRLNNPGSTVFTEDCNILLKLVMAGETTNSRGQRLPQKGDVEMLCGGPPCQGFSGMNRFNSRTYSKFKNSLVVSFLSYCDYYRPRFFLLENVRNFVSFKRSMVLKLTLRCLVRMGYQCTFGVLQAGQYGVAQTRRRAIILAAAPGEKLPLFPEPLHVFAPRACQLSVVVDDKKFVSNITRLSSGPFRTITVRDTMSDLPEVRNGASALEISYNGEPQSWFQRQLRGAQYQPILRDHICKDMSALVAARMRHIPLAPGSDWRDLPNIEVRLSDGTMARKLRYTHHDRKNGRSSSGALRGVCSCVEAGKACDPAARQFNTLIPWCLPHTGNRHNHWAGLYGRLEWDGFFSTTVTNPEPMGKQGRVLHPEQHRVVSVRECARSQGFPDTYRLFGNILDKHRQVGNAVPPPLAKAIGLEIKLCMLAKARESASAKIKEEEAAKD

With `Cc1cc2c(C(C)C)c(O)c(O)c(C=O)c2c(O)c1-c1c(C)cc2c(C(C)C)c(O)c(O)c(C=O)c2c1O`, in assay [1], the result was inactive. The inhibition in assay [2] was 31%.

Turning to `O=C(O)C1=CC(=C(c2ccc(O)c(C(=O)O)c2)c2ccc(O)c(C(=O)O)c2)C=CC1=O` [AURINTRICARBOXYLIC ACID], the IC50 in [3] is 14.1 µM. Moreover, the inhibition in assay [2] was 58%.

For `Cc1cc(Nc2ccc(NC(=O)c3ccc(Nc4ccnc5ccccc45)cc3)cc2)nc(N)n1`, the Activity result in [4] was “Dose-Dependent Effect”; in assay [5] it was “Dose-Dependent Effect”; with HCT-116 [10] it was 8%; in assay [21], “Dose-Dependent Effect”. The outcome in assay [6], in assay [7], in [9], in [11], in [12] and in assay [14] was Active. The result in [20] was Active. In addition, the inhibition result (in the assay with MDA-MB-468; in assay [17]; with HCT-116 [22]) was “inactive” throughout. For the same compound, the result (in [8]; in the assay with HEK293T) was inactive. Also, the inhibition entry with HCT-116 [13] was “Tde”; with HCT-116 [16], “Dose-Dependent Effect”; in [2] it was 37%. Besides, the IC50 stood at 9.67 µM in [15], 8.46 µM in assay [3], 3.8 µM in assay [18] and 3.2 µM with HCT-116 [19].

Take `O=C(O)[C@H](Cc1c[nH]c2ccccc12)N1C(=O)c2ccccc2C1=O`: the IC50 in assay [23] stood at 0.115 µM. In addition, the result in [1], in [9], in assay [11], in [12] and in [21] was inactive.

With `CC(C)c1cc(C(C)C)c(CC(=O)NS(=O)(=O)Oc2c(C(C)C)cccc2C(C)C)c(C(C)C)c1` [AVASIMIBE], in [3], the IC50 is 63.9 µM.

As a reminder, the inhibition is the percentage by which the read-out fell short of the control. A word on the IC50: it is the concentration needed to halve the response being measured.
